From ChEMBL document CHEMBL2331476, “A novel semisynthetic flavonoid 7-O-galloyltaxifolin upregulates heme oxygenase-1 in RAW264.7 cells via MAPK/Nrf2 pathway” (J Med Chem, 2013)

Key:
[1] = target: T1, Nuclear factor erythroid 2-related factor 2 (Mus musculus) (UniProt Q60795); assay: Activation of Nrf2 in mouse RAW264.7 cells assessed as upregulation of HO1 protein expression at 50 uM after 1 to 6 hr by Western blotting analysis; type: cell-based; details: TDE = time-dependent effect
T1 sequence (whole entry): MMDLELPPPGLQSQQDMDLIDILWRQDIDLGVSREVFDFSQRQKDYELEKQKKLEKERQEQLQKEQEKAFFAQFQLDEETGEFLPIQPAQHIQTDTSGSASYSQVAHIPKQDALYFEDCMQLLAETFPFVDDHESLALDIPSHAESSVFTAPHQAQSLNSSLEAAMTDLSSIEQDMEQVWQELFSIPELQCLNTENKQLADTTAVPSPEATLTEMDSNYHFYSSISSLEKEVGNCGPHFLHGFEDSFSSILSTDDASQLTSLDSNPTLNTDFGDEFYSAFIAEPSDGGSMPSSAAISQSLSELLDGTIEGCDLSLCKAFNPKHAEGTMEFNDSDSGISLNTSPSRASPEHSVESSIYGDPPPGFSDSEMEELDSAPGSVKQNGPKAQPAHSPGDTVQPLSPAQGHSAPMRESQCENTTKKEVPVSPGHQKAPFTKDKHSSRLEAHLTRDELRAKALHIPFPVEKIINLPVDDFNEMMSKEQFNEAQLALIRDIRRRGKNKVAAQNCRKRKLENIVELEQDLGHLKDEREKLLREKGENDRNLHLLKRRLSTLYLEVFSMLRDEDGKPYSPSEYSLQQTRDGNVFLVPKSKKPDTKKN
How it was run: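 HO-1 protein in whole-cell lysates (20 μg/lane) of serum-starved RAW264.7 cells after 6 h at 10-50 μM or 50 μM for 1-6 h in serum-free medium, 0.1% DMSO control. Chemiluminescent Western blot; HO-1 densitometry normalized to actin, mean of three experiments.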

[2] = target: T1, Nuclear factor erythroid 2-related factor 2 (Mus musculus); assay: Activation of Nrf2 in mouse RAW264.7 cells assessed as reduction of KEAP1 protein level at 10 to 50 uM after 6 hrs by Western blotting analysis; type: cell-based
How it was run: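 Whole-cell lysates (20 μg/lane) from serum-starved RAW264.7 cells given 10-50 μM for 6 h or 50 μM for 1-6 h in serum-free medium, 0.1% DMSO vehicle. Keap1 and actin detected by chemiluminescent Western blot; Keap1 band intensity normalized to actin, mean of three experiments.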

Activity [1]: tde
Activity [2]: Dose-dependent effect
Structure (SMILES): O=C(Oc1cc(O)c2c(c1)O[C@H](c1ccc(O)c(O)c1)[C@@H](O)C2=O)c1cc(O)c(O)c(O)c1
